In ChEMBL document CHEMBL4706538, “Novel pleuromutilin derivatives with substituted 6-methylpyrimidine: Design, synthesis and antibacterial evaluation” (2020):
≈ marks a conversion by molar mass, not a printed value. Calls of active or inactive are those of the source. The rule behind the calls is not given here.

Tests used:
Staphylococcus aureus [1] = experiment: Bacteriostatic activity against Staphylococcus aureus BNCC 337371 assessed as reduction in bacterial load at 2 to 4 times MIC incubated for 8 hrs prior to 10 fold dilution followed by replating on MH agar plate and measured after 24 hrs by time-kill assay relative to control; assay type: functional; settings: time 32 hrs
Method in brief: (§1)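 MRSA-337371 was grown in Mueller-Hinton broth at 37 °C for 6 h with shaking, then diluted to about 6×10^5 CFU/mL. It was exposed to 0.5, 1, 2 and 4× MIC. Samples taken at 0, 2, 4, 6, 8, 12 and 24 h were serially diluted 10-fold in 0.9% saline and plated on MH agar at 37 °C for 24 h. Colonies were counted as log10 CFU/mL, in triplicate.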

Staphylococcus aureus [2] = experiment: Antibacterial activity against Staphylococcus aureus ATCC 25923 measured after 18 to 24 hrs by microtiter dilution method; assay type: functional; settings: time 18-24 hrs
Method in brief: (§2)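 Compounds were taken up in 25% DMSO at 64 μg/mL and serially diluted two-fold in water (11 dilutions). Log-phase bacteria grown in MHB were diluted to 10^5-10^6 CFU/mL and mixed 1:1 with the dilutions. Plates were incubated at 37 °C for 18-24 h. MIC was the lowest concentration giving no growth by OD492, averaged over three independent experiments.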

Staphylococcus aureus [3] = experiment: Antibacterial activity against Staphylococcus aureus BNCC 337371 infected in Kunming mouse assessed as reduction in lung tissue damage at 20 to 40 mg/kg, ip measured after 2 days by H and E staining based light microscopic analysis; assay type: functional, organism-based; settings: dose 20-40 mg/kg, time 2.0 day
Method in brief: (§3)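 In neutropenic Kunming mice infected ip with MRSA-337371 and treated ip, lungs were taken after 2 d of treatment. They were fixed in 10% buffered formalin, embedded in paraffin, cut into 4 μm sections, stained with H&E and examined by light microscopy against normal and untreated infected groups.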

Staphylococcus aureus [4] = experiment: Antibacterial activity against Staphylococcus aureus BNCC 337371 infected in Kunming mouse assessed as reduction in bacterial load in lung at 20 to 40 mg/kg, ip measured after 2 days by colony counting method; assay type: functional, organism-based; settings: dose 20-40 mg/kg, time 2.0 day
Method in brief: (§4)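 Kunming mice (SPF, 6-8 weeks) were made neutropenic with ip cyclophosphamide, 150 mg/kg for four days and 100 mg/kg one day before infection. They were infected ip with 0.5 mL of MRSA-337371 at 10^8 CFU/mL. About 1 h later, compound was given ip in 0.5 mL vehicle (DMSO:Tween-80:water 0.5:0.5:9). After 2 d of treatment, lung, kidney and liver were weighed, homogenized in saline, diluted 10-fold, plated on MH agar at 37 °C for 24 h in triplicate, and expressed as CFU/g.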

Staphylococcus aureus [5] = experiment: Bacteriostatic activity against Staphylococcus aureus BNCC 337371 assessed as reduction in bacterial load incubated for 2 to 24 hrs prior to 10 fold dilution followed by replating on MH agar plate and measured after 24 hrs by time-kill assay; assay type: functional, organism-based; settings: time 2-24 hrs; method in brief: as §1
Staphylococcus aureus [6] = experiment: Antibacterial activity against Staphylococcus aureus BNCC 337371 infected in Kunming mouse assessed as reduction in bacterial load in kidney at 20 to 40 mg/kg, ip measured after 2 days by colony counting method; assay type: functional, organism-based; settings: dose 20-40 mg/kg, time 2.0 day; method in brief: as §4
Staphylococcus aureus [7] = experiment: Antibacterial activity against Staphylococcus aureus BNCC 337371 infected in ip dosed Kunming mouse assessed as increase in mouse survival measured after 7 days; assay type: functional; settings: for ED50: BNCC 337371, ip, 168 h, time 7 day; for Activity: time 7.0 day
Method in brief: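 Neutropenic 6-8 week Kunming mice (cyclophosphamide 150 mg/kg ip for four days, then 100 mg/kg one day before inoculation) were infected ip with 0.5 mL MRSA-337371 at 10^8 CFU/mL. About 1 h later they were dosed ip at 5, 8, 15, 25 or 40 mg/kg in DMSO:Tween-80:water 0.5:0.5:9 (10 per group). Mice were observed twice daily, survival was read at day 7, and ED50 was calculated by the Bliss method.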

[8] = test system: Staphylococcus epidermidis; experiment: Antibacterial activity against Staphylococcus epidermidis ATCC 51625 measured after 18 to 24 hrs by microtiter dilution method; assay type: functional; settings: time 18-24 hrs; method in brief: as §2
Staphylococcus aureus [9] = experiment: Antibacterial activity against Staphylococcus aureus BNCC 337371 infected in Kunming mouse assessed as reduction in bacterial load in liver at 20 to 40 mg/kg, ip measured after 2 days by colony counting method; assay type: functional, organism-based; settings: dose 20-40 mg/kg, time 2.0 day; method in brief: as §4
Enterococcus faecalis = experiment: Antibacterial activity against Enterococcus faecalis measured after 18 to 24 hrs by microtiter dilution method; assay type: functional; settings: time 18-24 hrs; method in brief: as §2
Escherichia coli = experiment: Antibacterial activity against Escherichia coli CICC 10389 measured after 18 to 24 hrs by microtiter dilution method; assay type: functional; settings: time 18-24 hrs; method in brief: as §2
Staphylococcus aureus [10] = experiment: Antibacterial activity against Staphylococcus aureus BNCC 337371 infected in Kunming mouse assessed as reduction in inflammatory cell infiltration in pulmonary interstitium at 40 mg/kg, ip measured after 2 days by H and E staining based light microscopic analysis; assay type: functional, organism-based; settings: time 2.0 day; method in brief: as §3
Staphylococcus aureus [11] = experiment: Antibacterial activity against Staphylococcus aureus BNCC 337371 infected in Kunming mouse assessed as thickening of alveolar septum and wall at 20 mg/kg, ip measured after 2 days by H and E staining based light microscopic analysis; assay type: functional, organism-based; settings: time 2.0 day; method in brief: as §3
Pasteurella multocida = experiment: Antibacterial activity against Pasteurella multocida CVCC 1659 measured after 18 to 24 hrs by microtiter dilution method; assay type: functional; settings: time 18-24 hrs; method in brief: as §2
Streptococcus agalactiae = experiment: Antibacterial activity against Streptococcus agalactiae measured after 18 to 24 hrs by microtiter dilution method; assay type: functional; settings: time 18-24 hrs; method in brief: as §2
[12] = test system: Streptococcus dysgalactiae; experiment: Antibacterial activity against Streptococcus dysgalactiae measured after 18 to 24 hrs by microtiter dilution method; assay type: functional; settings: time 18-24 hrs; method in brief: as §2
Staphylococcus aureus [13] = experiment: Antibacterial activity against Staphylococcus aureus BNCC 337371 measured after 18 to 24 hrs by microtiter dilution method; assay type: functional; settings: time 18-24 hrs; method in brief: as §2
Staphylococcus aureus [14] = experiment: Antibacterial activity against Staphylococcus aureus BNCC 337371 infected in Kunming mouse assessed as reduction in local congestion in lung at 20 to 40 mg/kg, ip measured after 2 days by H and E staining based light microscopic analysis; assay type: functional, organism-based; settings: dose 20-40 mg/kg, time 2.0 day; method in brief: as §3
Staphylococcus aureus [15] = experiment: Antibacterial activity against Staphylococcus aureus BNCC 337371 infected in Kunming mouse assessed as bacterial load in lung at 20 to 40 mg/kg, ip measured after 2 days by colony counting method (reference value: 4.8 log10CFU/ml); assay type: functional; settings: dose 20-40 mg/kg; time 2 day; method in brief: as §4
Staphylococcus aureus [16] = experiment: Antibacterial activity against Staphylococcus aureus BNCC 337371 infected in Kunming mouse assessed as reduction in infiltration of neutrophils cells at 20 to 40 mg/kg, ip measured after 2 days by H and E staining based light microscopic analysis; assay type: functional, organism-based; settings: dose 20-40 mg/kg, time 2.0 day; method in brief: as §3

| Structure (SMILES) | fold change (FC) (Staphylococcus aureus [1]) | MIC (Staphylococcus aureus [2]) | Activity (Staphylococcus aureus [5]) | ED50 (Staphylococcus aureus [7]) | Activity (Staphylococcus aureus [7]) | MIC [8] | Activity (Staphylococcus aureus [9]) | MIC (Enterococcus faecalis) | MIC (Escherichia coli) | MIC (Pasteurella multocida) | MIC (Streptococcus agalactiae) | MIC [12] | MIC (Staphylococcus aureus [13]) | further results |
| --- | --- | --- | --- | --- | --- | --- | --- | --- | --- | --- | --- | --- | --- | --- |
| C=C[C@]1(C)C[C@@H](OC(=O)CSc2nc(C)cc(N3CCCC3)n2)[C@@]2(C)[C@H](C)CC[C@]3(CCC(=O)[C@H]32)[C@@H](C)[C@@H]1O | >=2 | 0.06 µM (≈ 0.0333 µg/mL) | Dose-dependent effect | 18 mg/kg | Dose-dependent effect | 0.11 µM (≈ 0.0611 µg/mL) | inactive | 14.4 µM (≈ 8.01 µg/mL) | > 57.6 µM | 14.4 µM (≈ 8.01 µg/mL) | 0.06 µM (≈ 0.0333 µg/mL) | 0.06 µM (≈ 0.0333 µg/mL) | 0.06 µM (≈ 0.0333 µg/mL) | Activity (Staphylococcus aureus [3]): Active; Activity (Staphylococcus aureus [4]): Active; Activity (Staphylococcus aureus [6]): Active; Activity (Staphylococcus aureus [10]): Active; Activity (Staphylococcus aureus [11]): Active |
| C=C[C@]1(C)C[C@@H](OC(=O)CSCCN(CC)CC)[C@]2(C)[C@H](C)CC[C@]3(CCC(=O)[C@H]32)[C@@H](C)[C@@H]1O [TIAMULIN] | 1 | 0.82 µM (≈ 0.405 µg/mL) | Dose-dependent effect | 25.9 mg/kg | Dose-dependent effect | 0.82 µM (≈ 0.405 µg/mL) | inactive | 52.5 µM (≈ 25.9 µg/mL) | 52.5 µM (≈ 25.9 µg/mL) | 3.28 µM (≈ 1.62 µg/mL) | 0.2 µM (≈ 0.0988 µg/mL) | 0.2 µM (≈ 0.0988 µg/mL) | 0.82 µM (≈ 0.405 µg/mL) | Activity (Staphylococcus aureus [14]): Active; Activity (Staphylococcus aureus [15]): 1.1 log10CFU/ml; Activity (Staphylococcus aureus [16]): Active |
| C=C[C@]1(C)C[C@@H](OC(=O)CSc2nc(C)cc(N3CCOCC3)n2)[C@@]2(C)[C@H](C)CC[C@]3(CCC(=O)[C@H]32)[C@@H](C)[C@@H]1O | >=2 | 0.11 µM (≈ 0.0629 µg/mL) | Dose-dependent effect | – | – | 0.11 µM (≈ 0.0629 µg/mL) | – | 14 µM (≈ 8 µg/mL) | > 56 µM | 14 µM (≈ 8 µg/mL) | 0.05 µM (≈ 0.0286 µg/mL) | 0.05 µM (≈ 0.0286 µg/mL) | 0.11 µM (≈ 0.0629 µg/mL) | – |
